An excerpt weighted towards active compounds, which were near 2.2% of everything screened.
CHRM5 agonist: human M5 muscarinic receptor agonists, primary screen, CHO-K1 cells, Fluo-8 calcium fluorescence; Muscarinic acetylcholine receptor M5 (Homo sapiens), P08912; CHO-K1 hM5 cells; 0% DMSO wells, 100% maximal acetylcholine response; activation, % at 3 µM; hit rate 0.19% among 360,000;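 active means activation above the run's mean over test compounds plus 3 SD, cut at about 23% in these data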;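 further: signal is peak over basal fluorescence ratio across the kinetic read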
Target sequence (P08912 whole entry, looked up): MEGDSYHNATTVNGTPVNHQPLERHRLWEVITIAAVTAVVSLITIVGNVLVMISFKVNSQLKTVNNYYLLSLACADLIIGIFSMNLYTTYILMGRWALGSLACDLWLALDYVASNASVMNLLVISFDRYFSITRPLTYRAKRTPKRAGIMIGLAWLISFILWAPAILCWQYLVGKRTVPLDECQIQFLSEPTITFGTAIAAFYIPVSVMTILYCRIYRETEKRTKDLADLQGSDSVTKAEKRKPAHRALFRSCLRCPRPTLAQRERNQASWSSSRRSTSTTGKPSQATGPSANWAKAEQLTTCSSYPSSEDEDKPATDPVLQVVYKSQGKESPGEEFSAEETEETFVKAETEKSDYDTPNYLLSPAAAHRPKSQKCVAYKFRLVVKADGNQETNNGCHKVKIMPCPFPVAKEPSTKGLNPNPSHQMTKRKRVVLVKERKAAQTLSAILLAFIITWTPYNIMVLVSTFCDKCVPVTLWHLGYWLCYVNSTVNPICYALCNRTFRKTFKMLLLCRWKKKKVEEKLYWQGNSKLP
M1 PAM: human M1 muscarinic receptor positive allosteric modulators, primary screen, CHO-K1 cells, Fluo-8 calcium fluorescence, 1536-well. Muscarinic acetylcholine receptor M1 (Homo sapiens), P11229. hit rate 0.088% among 360,000. AID 588819, 2011. CHO-K1 hM1, ACh EC20; 0% = ACh EC20, 100% = maximal ACh. activation, % at 3 µM; in the data active means activation above about 19%, passing the limit was not always enough
CHRM5 antagonist: human M5 muscarinic receptor antagonists, primary screen, CHO cells, Fluo-8 calcium fluorescence. Muscarinic acetylcholine receptor M5 (Homo sapiens), P08912. CHO-hM5 cells, ACh EC80. inhibition, % at 3 µM. hit rate 0.59% among 360,000. AID 624040, 2012;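 active means inhibition above a per-plate cutoff, the mean of that plate's test compounds plus 3 SD, cut at about 27% in these data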;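 further: 0% = acetylcholine EC80 with DMSO and 100% = DMSO without agonist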
M1 antag: human M1 muscarinic receptor antagonists, primary screen, CHO-K1 cells, Fluo-8 calcium fluorescence, 1536-well. Muscarinic acetylcholine receptor M1 (Homo sapiens), P11229. inhibition, % at 3 µM. CHO-K1 hM1, ACh EC80 antagonist. hit rate 1.3% among 360,000. AID 588852, 2011;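 active means percent inhibition above its own plate's cutoff, namely the mean of that plate's compound wells plus 3 SD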;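 further: peak over basal fluorescence ratio during 140 s after agonist addition; 0% = ACh EC80 plus DMSO and 100% = DMSO alone without agonist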
M5 PAM: human M5 muscarinic receptor positive allosteric modulators, primary screen, CHO-K1 cells, Fluo-8 calcium fluorescence; Muscarinic acetylcholine receptor M5 (Homo sapiens), P08912; CHO-K1 hM5, ACh EC20 PAM; 0% = ACh EC20, 100% = ACh EC100; activation, % at 3 µM; hit rate 0.3% among 360,000;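 active means activation above the run cutoff, the mean activation of all test compounds plus 3 SD, cut at about 18% in these data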
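Replicates: One well per compound, no replicates | System: Human M5 receptor in CHO-K1 cells | Benchmarks: Low control EC20 acetylcholine (0%), high control EC100 acetylcholine (100%) | Probe or stimulus: Acetylcholine, EC20 level | Times: Fluo-8 loading 80 min at 37 °C plus 30 min room temperature | Signal: Intracellular calcium via Fluo-8 fluorescence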
M1 ag: human M1 muscarinic receptor agonists, primary screen, Fluo-8 calcium fluorescence, CHO-K1 cells, HTS. hit rate 0.33% among 360,000. CHO-K1 hM1, agonist mode; 0% DMSO, 100% acetylcholine EC100. Muscarinic acetylcholine receptor M1 (Homo sapiens), P11229. activation, % at 3 µM;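 active means activation above the run's mean compound activation plus 3 SD, cut at about 16% in these data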;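 further: peak over basal fluorescence ratio within a 140 s kinetic read after compound addition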
Starred values were filed as active, the others as inactive.

SMILES | CHRM5 agonist | M1 PAM | CHRM5 antagonist | M1 antag | M5 PAM | M1 ag
CN1CCN(C2=C(Cl)C(=O)N(c3cccc(Cl)c3)C2=O)CC1 | -2 | 6 | 4 | 0 | -2 | -5
O=C(CCCn1c(=O)c2sccc2n(CC(=O)OCc2ccccc2)c1=O)NCc1ccco1 | 4 | -9 | 10 | 28* | -14 | -2
Cc1c(C)c2c(OCC(=O)N3CCC(C(N)=O)CC3)cc3c(c2oc1=O)CCC(C)(C)O3 | -1 | -11 | 9 | 11 | -9 | -1
O=C(Nc1c[nH]c(=O)[nH]c1=O)c1cccc([N+](=O)[O-])c1 | 4 | 19 | -16 | -25 | 22* | 3
COc1ccccc1N(C(=O)CCl)c1cn(C(C)=O)c2ccccc12 | -3 | 10 | 4 | -10 | 7 | -6
COc1ccc(S(=O)(=O)NCC2CCCN(Cc3ccccc3Cl)C2)cc1 (configuration not stated) | -8 | -24 | 14 | 51* | -7 | -6
CCCCNc1c(-c2ccc(SC(C)CC)c(OC)c2)nc2ccc(C)cn12 (configuration not stated) | -5 | -22 | 37* | 44* | -36 | -7
CCOC(=O)CSc1nc2ccc(NC(=O)CSc3nnnn3Cc3ccccc3)cc2s1 | 0 | -5 | 20 | 21 | -13 | -3
O=C(CCCc1nc(-c2ccc(Cl)cc2)no1)NC1CCCC1 | 4 | -11 | 5 | 37* | -12 | 0
CCCCN1/C(=C/c2ccc3ccccc3[n+]2CC)Sc2ccccc21 | 16 | -19 | 39* | 44* | -14 | 26*
COc1ccc(N(C)S(=O)(=O)c2cccc(C(=O)Nc3ccc(-n4cnnn4)cc3)c2)cc1 | 7 | -13 | 19 | 29* | -22 | 4
CC(=O)c1c(C)oc2ccc(NS(=O)(=O)c3ccc(F)cc3C)cc12 | 7 | -17 | 14 | 28* | -8 | 5
CCOC(=O)CCNC(=O)N1CCCC(N(C)CCc2ccccc2)C1 (configuration not stated) | -11 | 7 | 7 | -10 | 3 | -7
Cc1nc(SCc2ccc(C(=O)O)cc2)c2c(C)c(C)sc2n1 | -1 | 1 | -4 | 2 | 5 | -4
COc1ccc(NS(=O)(=O)c2ccc(-c3coc(C)n3)cc2)cc1 | 5 | 15 | -5 | -7 | 3 | 9
CC(C)(C)OC(=O)NCCCCCNC(=O)c1nc[nH]c1C(=O)NCCCCCNC(=O)OC(C)(C)C | 6 | -23 | 21 | 44* | -39 | -1
CC(=O)Nc1ccc(S(=O)(=O)NC2CCCCCC2)cc1 | 1 | -2 | 10 | 4 | -5 | -2
Cc1ccc(C(C(=O)NC2CCCC2)N(Cc2ccc3c(c2)OCO3)C(=O)c2snc(C(N)=O)c2N)cc1 (configuration not stated) | -15 | -18 | 11 | 24* | -19 | -5
COc1ccc(-n2c(-c3ccc(Br)cc3)c[n+]3c2CCc2ccccc2-3)cc1 | -10 | -28 | 17 | 44* | -11 | -10
N#CNC(=Nc1ccccc1)SCc1ccc(C(=O)O)cc1 | 0 | 7 | -9 | 0 | 1 | -1
COc1ccc(OC)c(-c2oc3ccccc3c(=O)c2O)c1 | 0 | 6 | 2 | -3 | -1 | -4
N=C1c2ccccc2CN1c1ccc(S(=O)(=O)N2CCCCC2)cc1 | -16 | -24 | 0 | 74* | -9 | -7
COc1cccc(-c2ccc(SCC(=O)NC3CCCCC3)nn2)c1 | -3 | 6 | 4 | -5 | -11 | -4
CN1CCN(CC/C=C2/c3ccccc3Sc3ccc(S(=O)(=O)N(C)C)cc32)CC1 | 0 | -8 | -2 | -15 | -9 | -5
CNC(=S)NNC(=O)c1ccccc1F | 0 | -4 | 2 | 5 | -2 | -2
SMILES | CHRM5 agonist | M1 PAM | CHRM5 antagonist | M1 antag | M5 PAM | M1 ag
CCCCCCCCCCCCCCCC[n+]1ccc(C(N)=O)cc1 | -3 | -14 | 14 | 18 | -13 | -6
O=C(c1ccccc1)N1N=C(c2ccc(F)cc2)CC1(O)C(F)(F)F (configuration not stated) | -5 | 7 | 2 | -6 | -1 | -6
O=C(N/N=C\c1ccc(Sc2ccccn2)o1)c1cccc(Br)c1 | 0 | 3 | -1 | 4 | -7 | 1
CC1Cc2ccccc2N1S(=O)(=O)c1cccc(C(=O)N2Cc3ccccc3CC2C(N)=O)c1 (configuration not stated) | -1 | 12 | 17 | -10 | -10 | -3
CCOC(=O)Cn1nc(C)n(-c2ccc(C(C)(C)C)cc2)c1=O | 1 | -3 | 6 | 2 | 21* | 0
CC(C)(C)c1ccc(S(=O)(=O)N2CCSC2)cc1 | -6 | -26 | 7 | 39* | -17 | -15
CCN(CC)CCNC(=O)c1ccc(NC(=O)COc2ccc3c(c2)CCC3)cc1 | -1 | -26 | 1 | 45* | -14 | -7
Cn1cc(CNC(=O)c2cc(COc3ccc4c(c3)CCCC4)on2)cn1 | -4 | 2 | 4 | 2 | -2 | -1
CN1C[C@@H]2C(c3ccc(Cl)nc3)C3(c4ccccc4)CC2(C3)[C@H]1c1ccccc1 (some centres not stated) | -13 | -40 | 1 | 84* | -17 | -14
O=C(CN1CCCCC1)NN(Cc1ccccc1)c1ccccc1 | -10 | -34 | -1 | 61* | -17 | -13
Cc1cc(OCC(=O)Nc2ccc(N3CCCC3)cc2)cc(C)c1Cl | -5 | -22 | -1 | 58* | -1 | -5
CCCCn1c(N)c(N(CCOC)C(=O)c2ccc3c(c2)C(=O)N(c2ccccc2C)C3=O)c(=O)[nH]c1=O | -3 | -1 | 9 | 33* | 1 | -2
Cc1ccc(C(C)C)c(OCCCN(C)Cc2ccccc2)c1 | -9 | -26 | 3 | 59* | -17 | -8
Fc1ccc(-c2cnc3n2CCCCC3)cc1 | -18 | -19 | 5 | 39* | -13 | -8
O=C(O)c1ccccc1-c1nnc2c(Cl)cc(C(F)(F)F)cn12 | -1 | 5 | 13 | 95* | -2 | 0
Cc1cc(NC(=O)CN2C(=O)NC(C)(c3ccc(OC(F)F)cc3)C2=O)no1 (configuration not stated) | 19 | 7 | 7 | 7 | 2 | 17*

Bioassay records from PubChem BioAssay.
